Experiment: Toxicity liver stage against HepG2, at 10uM
Assay type: cell-based
Set-up: test concentration 10 uM, cell line HepG2-A16-CD81EGFP
Settings: human, HepG2-A16-CD81EGFP cells; read-out: INHIBITION
Procedure, shortened: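 Uninfected HepG2-A16-CD81EGFP cells, 3 × 10^3 per well, 1536-well, plated on prespotted compound at 10 μM final, parasite-free screening media added to match infected plates; puromycin 10 μM positive, DMSO 0.5% negative; run in parallel with 48 h PbLuc assay at 37 °C, 5% CO2; viability by CellTiter-Glo luminescence, normalized to controls.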

SMILES | cytotoxicity at 10 µM
O=C(CCc1nc2cc(Br)cnc2[nH]1)NCc1cccnc1 | -0.874%
COCCN1CCCN(C(=O)c2oc(C)nc2C)CC1 | 2.04%
Cc1cc(CN2CCN(CC(O)c3cccc(F)c3)CC2)no1 (stereo unspecified) | -12.2%
Cc1nc(COCC2CN(C(N)=O)Cc3nccn3C2)cs1 (stereo unspecified) | 5.3%
O=c1c(NCc2ccco2)c(NCC(O)CN2CCOCC2)c1=O (stereo unspecified) | -55.8%
COCCN(C)C[C@@H]1CN(C(=O)c2ccc(C)cc2)C[C@@H]1CO | -9.21%
OCc1ccncc1NCc1cnc(-c2ccccn2)s1 | -17.4%
O=C(Cc1csc(-c2ccccc2)n1)N[C@@H](C(=O)O)c1ccccc1 | 6.56%
Cc1nnc(CN(Cc2ccccc2Br)C2CC2)o1 | 5.2%
COc1ccccc1CC(C)N(C)CCS(C)(=O)=O (stereo unspecified) | 7.57%
O=C1COc2ccc(C(=O)NS(=O)(=O)c3ccccc3Cl)cc2N1 | -7.03%
CCCc1cc(C(=O)N(CC)Cc2ccncc2)[nH]n1 | -6.52%
CCc1n[nH]c(C2CN(C(=O)c3ncoc3C(C)C)CCO2)n1 (stereo unspecified) | -9.8%
CN(C)c1ccc(C(=O)NCCCc2ccccn2)cn1 | -54%
COCc1ccc(C(=O)N2CCOCC2c2ccc(C)o2)cc1 (stereo unspecified) | -5.48%
Cc1cnn(CC(=O)N2CCC3(CCC(=O)N(CC(C)O)C3)CC2)c1 (stereo unspecified) | 3.05%
COc1cccc(F)c1C(C)NC(=O)NCc1cnc(C)s1 (stereo unspecified) | -4.94%
Cc1n[nH]c(C)c1CCNC(=O)Nc1ccc(S(C)(=O)=O)cc1 | -5.01%
O=C(O)CN1CCCC2(CCN2Cc2cccc(F)c2)C1 (stereo unspecified) | -108%
Cc1nc(CN2CCO[C@H]3CN(C(=O)c4cccn4C)C[C@H]32)cs1 | -136%
OCCN1CCOC2(CCCN(c3ncccn3)C2)C1 (stereo unspecified) | 9.55%
COc1ncccc1CN1C[C@@H]2COC[C@]2(CNS(C)(=O)=O)C1 | 8.01%
COc1c(C2CCCN2CC(=O)N2CCCCC2)c(C)nn1C (stereo unspecified) | 0.113%

SMILES | cytotoxicity at 10 µM
Cn1nc(C2CN(S(C)(=O)=O)C2)c2nccnc21 | -13.2%
OC1CN(Cc2ccccc2)CCN(c2ccncc2)C1 (stereo unspecified) | -4.74%
COc1cccc(OCCCc2cncc(C(N)=O)c2)c1 | -124%
COc1cccc(Cl)c1-c1cc(CN)ccc1F | -5.3%
Cc1cc(C)n(C2CN(CC(=O)N3CCOCC3)C2)n1 | -3.2%
O=C(c1cscn1)N1CCC2(CCN(S(=O)(=O)c3ccccc3)C2)C1 (stereo unspecified) | 11%
O=C(c1cccc(Oc2ccccc2)c1)N1CCCC(O)(CO)CC1 (stereo unspecified) | -3.17%
CCOc1cc(C(=O)N2CC=C(c3ccc(O)cc3)CC2)ccn1 | -4.89%
c1cncc(CN2CCC(NCCc3ccc4c(c3)OCO4)CC2)c1 | -9.62%
O=C(NCc1cccnc1)[C@H]1CC[C@@H]2[C@@H](CCN2c2ncccn2)O1 | -82.2%
NC(=O)c1cnc(NCC(=O)NCc2ccco2)c(Cl)c1 | 3.97%
Cc1nc2c(NC(CC(C)(C)C)c3cccnc3)ncnc2o1 (stereo unspecified) | 4.24%
Cc1ccc(CN(CCCN(C)C)Cc2cnc(C)n2C)o1 | 9.96%
CCn1ccnc1CN1CCCn2nc(CNC(=O)C3CCC3)cc2C1 | -7.79%
COc1cccc(CN(C)CC2=Nc3ccccc3S(=O)(=O)N2)c1 | 36.4%
N#Cc1cc(S(N)(=O)=O)ccc1N1CCc2c(Cl)cccc2C1 | 14.7%
Cc1nn(C)c(C)c1C1CCCN1CC(=O)Nc1cccnc1 (stereo unspecified) | -31.7%
CN(C)C(=O)C1CN(Cc2nccs2)CCN(S(C)(=O)=O)C1 (stereo unspecified) | 0.325%
Cc1cc(CN2CC[C@H]3OCC[C@@]3(C(=O)N3CCOCC3)C2)no1 | 7.93%
Cc1c(C(C)NCC2CCCC2)cnn1-c1ccc(F)cc1F (stereo unspecified) | 9%
CCC(NC(=O)CCCN1CCCCC1)c1cn2cccnc2n1 (stereo unspecified) | 8.09%
c1ccc(-c2nc3c(c(NCCn4cccc4)n2)CCNCC3)nc1 | -51.9%
Cc1c[nH]nc1C1CN(c2cnccn2)CCO1 (stereo unspecified) | 4.34%

SMILES | cytotoxicity at 10 µM
CN1CCN(c2cc(N3CCCC3CO)ncn2)Cc2ccccc21 (stereo unspecified) | -5.22%
CN(C)c1ccc(C(O)CNC(=O)NCCCc2ccccc2)cc1 (stereo unspecified) | -10%
CN(C)c1ncnc2c1CCN(CC1CCOC1)CC2 (stereo unspecified) | 0.745%
CC(O)(CN1CCN(CCO)CC1)c1cccc(C(F)(F)F)c1 (stereo unspecified) | -17.5%
O=C(Nc1cnn(Cc2ccc(Cl)cc2)c1)N1CCCC1CO (stereo unspecified) | -1.13%
CC(=O)N[C@@H]1C[C@H](c2ccc(OCCO)cc2)OC2(CCOCC2)C1 | -21.2%
Cc1nc(C)n(CC2CCCN2Cc2ccccn2)n1 (stereo unspecified) | -0.186%
COc1cccc(OCCNCc2c(C)nn(C)c2N(C)C)c1 | 1.25%
CC(=O)c1ccc(-c2cnn(CC(=O)Nc3cc(C)nn3C)c2)nc1 | -6.93%
CC(Oc1cc(Cl)cc(Cl)c1)C(=O)NCCC(=O)N(C)C (stereo unspecified) | -6.51%
O=C(Cc1ccc(F)cc1)N1CCN(CC(O)c2ccccc2)CC1 (stereo unspecified) | -11.2%
O=c1[nH]c(CCN2CCCC2Cn2cncn2)nc2ccccc12 (stereo unspecified) | -5.48%
NC(=O)CC1CCN(C(=O)NCCc2ccc(Cl)s2)CC1 | -8.03%
O=C(Nc1cccn(CC(F)(F)F)c1=O)c1ccncc1F | 0.315%
O=C(NCCNc1ncccn1)N1CCN(C2CCCC2)CC1 | -10%
CSCC[C@@H](CO)Nc1ccc(-c2nc(-c3ccccc3C)no2)cn1 | 3.77%
CCc1nnc2n1CCN(Cc1csc(NC(C)=O)n1)C2 | -1.45%
O=C(O)c1cc2c(nc1-c1ccncc1)CCN(Cc1ccoc1)CC2 | -70.9%
CN(CCc1cn[nH]c1)C(=O)C1CC(=O)N(Cc2ccccn2)C1 (stereo unspecified) | -6.47%
CC(=O)N1CCCC(c2ccccn2)C1 (stereo unspecified) | -23.7%
CN(C(=O)c1ccc[nH]1)C1CCC(NC(=O)OC(C)(C)C)CC1 (stereo unspecified) | -11.9%
CCn1cc(CN2CCCN(C(=O)c3c(C)oc(C)c3C)CC2)cn1 | -8.89%
CC(NC(=O)C1CN(c2ncnc3c2nnn3C)C1)c1ccccc1 (stereo unspecified) | 2.8%

SMILES | cytotoxicity at 10 µM
CCN1CCOC(CNCc2ccc(OCc3ccccn3)cc2)C1 (stereo unspecified) | -7.83%
Cc1ccc(CNC(=O)C2CCN(C(=O)c3ccco3)CC2)n1C | 2.46%
CN(C(=O)c1ccco1)C1CCC(NC(=O)OC(C)(C)C)CC1 (stereo unspecified) | 8.12%
CC(C)c1nc(C(=O)N2C[C@H](C(C)C)[C@@H](N)C2)cs1 | -3.73%
Cc1cnc(C)c(N2CCC(C(=O)O)(n3ccc(C(C)(C)C)n3)CC2)n1 | 20.4%
CC(=O)Nc1cccc2c1ccn2CC(=O)Nc1n[nH]c(CC(C)C)n1 | -0.473%
O=C(O)c1ccc(N2CCC(Cc3ccccc3)CC2)nn1 | -6.14%
COCCN1CC2(CCCN(C(=O)CCCc3cccs3)C2)CCC1=O (stereo unspecified) | -8.5%
Cc1nc(C)n(CC2CN(Cc3nc4ccccc4n3C)CCO2)n1 (stereo unspecified) | -4.68%
N#Cc1cc(NC(=O)c2ccncc2)ccc1N1CCC(O)CC1 | 7.48%
COCC1c2c(cnn2CC2CC2)CCN1Cc1nccs1 (stereo unspecified) | -1.21%
Cc1occc1C(=O)N1CCC2(CCC2NC(=O)c2ccn(C)c2)CC1 (stereo unspecified) | -1.75%
Cc1cnn(CC2CC2)c1NC(=O)c1cccnc1O | 6.62%
Cc1nc(C)c(CNC(=O)NC2CC(C)(C)OC2(C)C)s1 (stereo unspecified) | -0.864%
Cc1nc(CN2CC[C@H](OCC3CC3)[C@@H]2Cc2cccnc2)cs1 | 0.15%
CCCS(=O)(=O)N1CCC2(CCC(=O)N(CCc3ccncc3)C2)CC1 | -11.7%
Cc1cnc(NC(=O)c2cccc(CN(C)Cc3snnc3C)c2)s1 | 16.3%
Cc1ccc(CN2CC[C@H]3[C@H](CC(Cn4cccn4)N3C)C2)s1 (stereo partly specified) | 6.66%
CCC(=O)Nc1cccc(OCC(=O)N2C[C@H]3CC[C@H]2C3)c1 | -2.18%
Cc1ccc(S(=O)(=O)N2C[C@H]3C[C@H](NC(=O)c4ccnn4C)[C@H]3C2)cc1 | 85.2%
CCOC1COC2(CCN(c3ncc(C)cn3)CC2)C1 (stereo unspecified) | 7.21%
CCN(Cc1ccoc1)C(=O)Nc1ccccc1CN(C)C(C)=O | 4.55%
Cc1nnc(NCC(c2ccco2)N2CCCC2)c(C#N)c1C (stereo unspecified) | -3.04%

SMILES | cytotoxicity at 10 µM
CSCc1noc(CNC(=O)C2CCN(C(C)C)CC2)n1 | -2.86%
CN(C)C(=O)c1ccc(C2CCCN2C(=O)c2ccccc2N(C)C)s1 (stereo unspecified) | 18.5%
COCCC(=O)N1CCN(CC2CC2)c2nc(C)ccc2C1 | 9.88%
CCCNC(=O)CNc1cc(C#N)ccc1OCC | -11.6%
CO[C@H]1CCN(S(=O)(=O)c2cccnc2)[C@@H]2CN(CC3CC3)C[C@H]12 | -73.5%
CN(C)C(=O)Cc1ccc(NC(=O)NC2CC2)cc1 | 6.13%
CNc1cc(C)nc(C2CN(Cc3cncs3)CCO2)c1 (stereo unspecified) | -12.3%
Cn1ccc2c(-c3cc(N4CCCCC4)ncn3)ccnc21 | -3.46%
Cc1cc(C(=O)N(C)C)nc(C2(C)CCCN2c2ccccc2)n1 (stereo unspecified) | 4.89%
C[C@@H]1CN(C(=O)CCc2cnn(C)c2)C[C@@]1(O)C1CCC1 | -11.4%
CCCC(=O)Nc1ccc2c(c1)C1(CCOCC1)CN2CCOC | -104%
N#Cc1cccc(CN(CCO)Cc2ccsc2)c1 | 19.6%
CN(C)CC(C)(C)Cn1cnc(-c2ccccc2)c1-c1cccc(O)c1 | -5.53%
CCOc1ncccc1NC(=O)N1CCC(CN2CCOCC2)CC1 | -13.6%
CCNC(=O)N1C[C@@H](NC(C)=O)[C@H](c2ccc(C)o2)C1 | -8.82%
CN(C)C(=O)CN1CCC2(CC1)COC2 | 5.53%
CCn1ncnc1CN1CCC(CNC(=O)c2ccccc2C#N)C1 (stereo unspecified) | 13.2%
CCOc1cccc(CNc2ccccc2Cl)c1O | -2.52%
COc1nc(C)ccc1CNC(=O)NC(C)Cc1c(C)nn(C)c1C (stereo unspecified) | 8.37%

Reference: ChEMBL document CHEMBL4513216, “Probing the Open Global Health Chemical Diversity Library for Multistage-Active Starting Points for Next-Generation Antimalarials” (ACS Infect Dis, 2020)
